Paper PMC7427514 (Chem, 2020)

Assays:
[1] = tested on: 3DIV hippocampal mouse neurons; test: Ca2+ influx assay upon GABA application in immature; type: cell-based; conditions: for Ca2+ influx upon GABA application: 10, 100 μM, GABA 100 μM, compared with DMSO-treated controls; for cell viability (fluorescence level upon KCl application): KCl 90 mM, 3DIV neurons
GABAA receptors = test: Voltage-clamp recordings of GABA-evoked currents in neuronal cultures; type: cell-based; conditions: 10 μM bath application; 12–20 DIV hippocampal mouse neurons
How it was run: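 Cultured hippocampal mouse neurons at DIV12–20 were voltage-clamped at 22–24°C in extracellular solution. GABA-evoked currents (average of five sweeps) were recorded before and after bath application of test compound (10 μM). Cells with access resistance >25 MΩ or with >20% variation in GABA-current peak were excluded. Signals were sampled at 20 kHz and low-pass filtered at 10 kHz.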

KCC2 = target: T1, KCC2 (Homo sapiens, UniProt Q9H2X9); test: Tl influx assay in KCC2-transfected HEK293 cells; type: cell-based; conditions: 10 μM, versus control DMSO, mean ± SEM
T1 sequence (Q9H2X9 1-1139): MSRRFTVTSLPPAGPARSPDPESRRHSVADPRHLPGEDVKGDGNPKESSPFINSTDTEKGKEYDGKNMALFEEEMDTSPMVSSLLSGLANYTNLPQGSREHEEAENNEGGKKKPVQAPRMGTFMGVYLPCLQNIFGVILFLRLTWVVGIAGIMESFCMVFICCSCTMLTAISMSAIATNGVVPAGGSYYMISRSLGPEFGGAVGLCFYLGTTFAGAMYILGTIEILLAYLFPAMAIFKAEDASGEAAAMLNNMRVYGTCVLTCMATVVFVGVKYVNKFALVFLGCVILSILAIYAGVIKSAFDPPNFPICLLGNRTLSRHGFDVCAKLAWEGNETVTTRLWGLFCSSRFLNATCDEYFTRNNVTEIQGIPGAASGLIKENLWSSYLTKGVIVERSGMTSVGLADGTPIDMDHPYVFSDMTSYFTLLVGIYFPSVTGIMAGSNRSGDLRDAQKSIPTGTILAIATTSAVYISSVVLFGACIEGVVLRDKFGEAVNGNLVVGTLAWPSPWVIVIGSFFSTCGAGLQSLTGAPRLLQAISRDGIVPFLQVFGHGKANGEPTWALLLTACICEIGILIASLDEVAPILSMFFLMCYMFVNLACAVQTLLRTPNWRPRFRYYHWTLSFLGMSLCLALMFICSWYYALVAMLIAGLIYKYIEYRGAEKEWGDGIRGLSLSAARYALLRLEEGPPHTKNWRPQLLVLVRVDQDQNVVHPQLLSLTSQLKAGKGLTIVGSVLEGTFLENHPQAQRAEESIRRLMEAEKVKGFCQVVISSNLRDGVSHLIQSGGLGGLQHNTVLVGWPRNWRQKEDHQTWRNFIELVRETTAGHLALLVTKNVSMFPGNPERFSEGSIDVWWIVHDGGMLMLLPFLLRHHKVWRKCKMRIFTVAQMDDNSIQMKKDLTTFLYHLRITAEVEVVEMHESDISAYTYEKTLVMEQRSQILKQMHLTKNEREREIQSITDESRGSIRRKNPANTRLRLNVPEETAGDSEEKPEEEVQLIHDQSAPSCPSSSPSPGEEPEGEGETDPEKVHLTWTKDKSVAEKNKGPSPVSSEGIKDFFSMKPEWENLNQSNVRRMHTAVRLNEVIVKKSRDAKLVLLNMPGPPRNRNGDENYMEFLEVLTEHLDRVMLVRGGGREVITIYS
How it was run: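 KCC2 (in PRK5)- or mock-transfected HEK293 cells were loaded for 1 h with Tl-sensitive dye (1:1,000) and probenecid (1:100) in Cl−-free hypotonic solution, washed, then treated with test compound with 100 μM ouabain. Fluorescence (ex 485/em 535 nm) was read for 20 s baseline, 20 s after TlSO4 (2 mM final), then 60 s after NaCl (74 mM final). Mock ΔF/F0 (last 10 s) was subtracted; fluorescence increase is expressed as % of DMSO control.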

[2] = tested on: valproic acid (VPA) mouse model of ASD; test: Male-female interaction test in VPA mice; type: in vivo; conditions: 0.2 mg kg−1 IP daily, chronic
How it was run: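 Male VPA-model mice (6–8 weeks) and controls were dosed i.p. daily with vehicle or test compound at 0.2 mg/kg, with testing 1 h post-injection after at least 1 week of treatment. Each male was placed alone in a cage and habituated for 5 min. An unfamiliar C57BL/6J female was then introduced, and behavior was recorded for 5 min and scored blind.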

[3] = tested on: valproic acid (VPA) mouse model of ASD; test: Grooming test in VPA mice; type: in vivo; conditions: 0.2 mg kg−1 IP daily, chronic
How it was run: (§1)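 Male VPA-model mice (prenatal VPA 600 mg/kg i.p. at gestational day 12.5) and controls, 6–8 weeks old, were randomized to vehicle (2% DMSO in saline) or test compound 0.2 mg/kg i.p. daily for 21–28 days. Tests started after 1 week of treatment, 1 h post-injection, and were video-scored manually by a blind operator.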

VPA mice and controls = test: Diuresis analysis in VPA mice and controls; type: in vivo, mouse; conditions: 0.2 mg kg−1 IP; young adult control and VPA mice; relative to vehicle
How it was run: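 VPA-model offspring were from C57BL/6J dams given 600 mg/kg VPA i.p. in PBS at gestational day 12.5; controls were included. Mice of both sexes received one i.p. dose of vehicle or test compound at 0.2 mg/kg, from a 1 mg/mL DMSO stock diluted in PBS to 0.02 mg/mL and injected at 10 μL/g. Urine volume was collected for 120 min.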

[4] = tested on: valproic acid (VPA) mouse model of ASD; test: Marble burying test in VPA mice; type: in vivo; conditions: 0.2 mg kg−1 IP daily, chronic
How it was run: as §1

NKCC2 = target: T2, NKCC2 (Homo sapiens, UniProt Q13621); test: Cl− influx assay in NKCC2-transfected HEK293 cells; type: cell-based; conditions: HEK293, read-out: NKCC2 inhibition
T2 sequence (Q13621 1-1099): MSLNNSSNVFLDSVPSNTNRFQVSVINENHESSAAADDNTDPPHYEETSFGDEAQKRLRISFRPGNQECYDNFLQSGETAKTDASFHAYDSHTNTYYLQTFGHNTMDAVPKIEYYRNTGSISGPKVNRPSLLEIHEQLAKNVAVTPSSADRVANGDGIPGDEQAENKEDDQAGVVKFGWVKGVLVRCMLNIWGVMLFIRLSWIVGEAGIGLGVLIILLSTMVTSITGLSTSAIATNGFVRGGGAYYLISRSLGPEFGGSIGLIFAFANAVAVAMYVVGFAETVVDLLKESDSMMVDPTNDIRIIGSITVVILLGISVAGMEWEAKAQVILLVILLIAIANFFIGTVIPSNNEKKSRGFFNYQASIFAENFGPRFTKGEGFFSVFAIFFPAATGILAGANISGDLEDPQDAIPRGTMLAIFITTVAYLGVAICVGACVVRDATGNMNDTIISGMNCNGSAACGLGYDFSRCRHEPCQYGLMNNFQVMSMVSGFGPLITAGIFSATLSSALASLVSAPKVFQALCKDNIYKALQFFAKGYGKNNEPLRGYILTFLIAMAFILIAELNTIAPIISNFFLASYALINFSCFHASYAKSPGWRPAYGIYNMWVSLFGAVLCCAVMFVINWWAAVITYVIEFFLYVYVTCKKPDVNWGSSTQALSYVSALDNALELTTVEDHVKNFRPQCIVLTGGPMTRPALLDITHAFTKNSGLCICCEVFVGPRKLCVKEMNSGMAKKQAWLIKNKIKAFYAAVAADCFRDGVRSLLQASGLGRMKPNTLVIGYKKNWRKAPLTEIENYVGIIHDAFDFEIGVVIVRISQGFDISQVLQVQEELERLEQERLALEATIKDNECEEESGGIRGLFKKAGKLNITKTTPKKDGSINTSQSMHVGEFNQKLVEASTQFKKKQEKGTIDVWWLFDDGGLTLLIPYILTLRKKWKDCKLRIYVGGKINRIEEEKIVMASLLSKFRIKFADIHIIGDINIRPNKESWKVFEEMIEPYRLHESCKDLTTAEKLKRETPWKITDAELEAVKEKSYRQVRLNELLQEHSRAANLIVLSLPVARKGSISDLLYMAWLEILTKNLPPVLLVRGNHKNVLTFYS
How it was run: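 HEK293 cells were co-transfected by lipofection with NKCC2 (in PRK5) or empty vector plus membrane-tagged Cl−-sensitive YFP, replated after 4 h, and assayed at 48 h. Test compound (10 or 100 μM) was applied for 30 min in Cl−-free hypotonic HEPES buffer, pH 7.4. Fluorescence (ex 485/em 535 nm) was read for 20 s baseline and 60 s after NaCl (74 mM final). Fluorescence decrease is expressed as % of DMSO control; four independent experiments, mean ± SEM.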

[5] = tested on: WT and Ts65Dn hippocampal neurons; test: MQAE Cl− imaging in neuronal cultures; type: cell-based, mouse; conditions: 10 μM
How it was run: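 Hippocampal neurons from P2 WT and Ts65Dn pups were cultured on poly-L-lysine coverslips in Neurobasal-A/B-27. At 15 DIV they were loaded with 5 mM MQAE plus test compound (10 μM) or DMSO for 30 min at 37°C. Coverslips were then perfused with extracellular solution (pH 7.4) containing compound for 5 min at 25°C and imaged by confocal microscopy.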

[6] = tested on: Ts65Dn mice and WT littermates; test: Diuresis analysis in Ts65Dn mice and WT littermates; type: in vivo, mouse; conditions: 0.2 mg kg−1 IP; adult WT and Ts65Dn mice; relative to vehicle
How it was run: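 Adult (P60–120) Ts65Dn mice and WT littermates of both sexes received one i.p. dose of vehicle or test compound at 0.2 mg/kg. The dose was given from a 1 mg/mL DMSO stock diluted in PBS to 0.02 mg/mL and injected at 10 μL/g. Urine volume was collected for 2 h, after which mice were returned to home cages.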

inhibitory activity on GABAA receptors (GABA-evoked currents) (GABAA receptors) | KCC2 inhibition (KCC2) | diuretic effect (urine volume for 2 h) (VPA mice and controls) | inhibition at 10 µM (NKCC2) | diuretic effect (urine volume for 2 h) [6] | Compound | Ca2+ influx upon GABA application [1] | cell viability (fluorescence level upon KCl application) [1] | sociability during male-female interaction [2] | repetitive behaviors in the grooming task [3] | level of alleged NKCC1 inhibition in the Ca2+ influx assay compared with the Cl− influx assay ([1]; 10 and 100 μM) | repetitive behaviors in the marble burying test [4] | [Cl−]i in wild-type (WT) neurons ([5]; 15 DIV WT neurons) | [Cl−]i in Ts65Dn neurons ([5]; mature (15 DIV) Ts65Dn neurons)
variable inhibitory activity |  |  |  |  | NS(=O)(=O)c1cc(C(=O)O)c(NCc2ccco2)cc1Cl [furosemide] | significantly reduced | without affecting the cell viability |  |  |  |  |  | 
 | 37.6 ± 6.7% |  |  |  | CCCC[C@]1(C2CCCC2)Cc2cc(OCC(=O)O)c(Cl)c(Cl)c2C1=O [DIOA, R-(+)-[(2-n-Butyl-6,7-dichloro-2-cyclopentyl-2,3-dihydro-1-oxo-1H-inden-5-yl)oxy]acetic acid] |  |  |  |  |  |  |  | 
this was not the case |  | significantly increased the urine volume | 82.7 ± 20.4% | significantly increased the urine volume | CCCCNc1cc(C(=O)O)cc(S(N)(=O)=O)c1Oc1ccccc1 [bumetanide] | significantly reduced | without affecting the cell viability | rescued poor sociability | non-significant trend toward WT levels | corresponded to the levels obtained for the Cl^− influx assay | significantly reduced repetitive behaviors | without significantly affecting | restored aberrant [Cl^−]i to physiological levels
